Experiment [1] in a line: Binding affinity to Plasmodium falciparum 20S proteasome beta 5 subunit assessed as equilibrium constant using fluorogenic peptide Ac-WLA-AMC as substrate in presence of PA28alpha by fluorescence based microplate reader assay.
Experiment [2] concerns the target T1, Proteasome Macropain subunit MB1 (Homo sapiens) (UniProt P28074).
T1 sequence (whole entry): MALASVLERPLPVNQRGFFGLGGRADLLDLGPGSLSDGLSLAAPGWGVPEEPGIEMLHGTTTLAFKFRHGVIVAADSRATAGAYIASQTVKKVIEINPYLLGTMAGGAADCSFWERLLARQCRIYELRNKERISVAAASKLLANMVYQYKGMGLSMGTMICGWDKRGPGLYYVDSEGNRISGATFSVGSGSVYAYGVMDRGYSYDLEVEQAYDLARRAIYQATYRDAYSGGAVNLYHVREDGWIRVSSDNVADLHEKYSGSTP
The experiment is described as follows: Binding affinity to human 20S constitutive proteasome beta 5 subunit assessed as half-life using fluorogenic peptide Ac-WLA-AMC as substrate in presence of PA28alpha by fluorescence based microplate reader assay.

Experiment [3] concerns Plasmodium falciparum. The experiment is described as follows: Inhibition of proteasome in Plasmodium falciparum trophozoite stage transfected with GFP-DD assessed as reduction in GFP-DD fusion protein degradation at 0.02 to 0.5 uM incubated for 3 hrs in absence of Shield-1 by Western blot analysis. As to conditions: dose 0.02-0.5 µM. The procedure, abridged:
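GFP-DD reporter parasites were held in Shield-1 for 24 h, washed out, then treated as trophozoites (5% hematocrit, 5% parasitemia) with compound for 3 h at 37°C. […] Representative of four independent experiments.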
A general note: Immunoblotting shows a protein as a band on a membrane.

pKi: −log10 of the molar value. Active and inactive are the calls of the source. No cut-off for these calls is given here.

Usually pKi stands for the Ki on a negative log10 scale, so that one unit is a factor of ten. Consider `CC(C)C[C@H](NC(=O)[C@H](Cc1ccccc1)NC(=O)Cc1ccc(O)cc1)B(O)O`, for which, in experiment [1], the pKi is 8.37. Further, the T1/2 in experiment [2] amounted to 1.77 h. Further, in experiment [3], the inhibition entry is “Active”.

These data come from ChEMBL document CHEMBL4680111, “Target Validation and Identification of Novel Boronate Inhibitors of the Plasmodium falciparum Proteasome” (J Med Chem, 2018).
